Experimental data published in ChEMBL document CHEMBL4680373, “Evaluation of 5-(Trifluoromethyl)-1,2,4-oxadiazole-Based Class IIa HDAC Inhibitors for Huntington's Disease” (ACS Med Chem Lett, 2021).

Assays:
[1] = Time during which drug concentration exceeds the IC50 for inhibition of human Class 2A HDAC in C57BL/6J mouse brain at 30 mg/kg, po administered via gavage by LC-MS/MS analysis; assay type: organism-based; details: in vivo
In short: (§1)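 Single oral gavage doses of 10, 30 or 100 mg/kg were given to C57/BL6 mice. Brain and blood were sampled from 0.25 to 12 h and compound measured by LC-MS/MS. The time that total brain exposure stayed above the class IIa cellular IC50 was then estimated.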

[2] = In vivo inhibition of Class 1/2B HDAC in C57BL/6J mouse brain assessed as increase in global pan-acetylation at 10 mg/kg, po administered via gavage measured after 2 hrs by dot blot technique; assay type: organism-based
In short: (§2)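 Mice received single oral gavage doses of 10, 30 or 100 mg/kg, and brains were sampled from 0.25 to 12 h. Brain compound levels were measured by LC-MS/MS. Dot blots read H4K12 acetylation normalized to histone H4, or pan-acetyl-lysine normalized to tubulin.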

[3] = Toxicity in CBAxC57BL/6J mouse assessed as effect on seizure by tail at 10 to 100 mg/kg, po bid for 14.5 days; assay type: organism-based; details: in vivo, 348 h, dose 10-100 mg/kg, time 14.5 day
In short: (§3)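 R6/2 HD mice and wild-type littermates, male and female, were dosed orally b.i.d. at 10, 30 or 100 mg/kg or with vehicle for 14.5 days. Vehicle was 10% (w/v) hydroxypropyl-β-cyclodextrin in 50 mM citrate buffer. Body weight, body temperature, passive observations and active manipulation scores were recorded. Blood and brain were collected 2 h after the final dose.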

[4] = target: Muscarinic acetylcholine receptor M3 (Homo sapiens, UniProt P20309); experiment: Displacement of [3H]4-DAMP from human recombinant M3 receptor incubated for 1 hr by radiometric scintillation counting analysis
[5] = Toxicity in CBAxC57BL/6J mouse assessed as effect on provoked biting at 10 to 100 mg/kg, po bid for 14.5 days; assay type: organism-based; details: in vivo, 348 h, dose 10-100 mg/kg, time 14.5 day; in short: as §3
[6] = Toxicity in CBAxC57BL/6J mouse assessed as effect on loss of paw pull at 10 to 100 mg/kg, po bid for 14.5 days; assay type: organism-based; details: in vivo, 348 h, dose 10-100 mg/kg, time 14.5 day; in short: as §3
[7] = target: Voltage-gated inwardly rectifying potassium channel KCNH2 (Homo sapiens, UniProt Q12809); experiment: Inhibition of human ERG
In short: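 hERG affinity was measured on the IonWorks automated electrophysiology platform and reported as Kd.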

[8] = target: Sigma non-opioid intracellular receptor 1 (Homo sapiens) (UniProt Q99720); experiment: Displacement of [3H](+)-pentazocine from human sigma1 receptor at 10 uM incubated for 120 mins by radiometric scintillation counting analysis
In short: (§4)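 Broad selectivity panel of binding, cellular, functional and enzymatic assays run by a contract lab. Each test was done at a single 10 μM concentration and reported as percent inhibition.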

[9] = Toxicity in CBAxC57BL/6J mouse assessed as effect on tail tremor at 10 to 100 mg/kg, po bid for 14.5 days; assay type: organism-based; details: in vivo, 348 h, dose 10-100 mg/kg, time 14.5 day; in short: as §3
[10] = In vivo inhibition of Class 2B HDAC in CBAxC57BL/6J mouse brain assessed as increase in tubulin acetylation at 30 to 100 mg/kg, po bid for 14.5 days by western blot analysis; assay type: organism-based; details: 348 h, dose 30-100 mg/kg, time 14.5 day
In short: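 R6/2 and wild-type littermate mice of both sexes were dosed orally b.i.d. for 14.5 days with 10, 30 or 100 mg/kg or vehicle (10% w/v hydroxypropyl-β-cyclodextrin in 50 mM citrate buffer). Half-brains were collected 2 h after the last dose. Dot blots measured global and H4K12 acetylation; Western blots measured H3, H4 and tubulin acetylation. Genotypes were pooled.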

[11] = In vivo inhibition of Class 1 HDAC in C57BL/6J mouse brain assessed as increase in H4K12 acetylation administered orally via gavage measured after 2 to 4 hrs by dot blot technique; assay type: organism-based; details: po, dose lower 10 mg/kg, time lower 2 hrs, dose upper 100 mg/kg, time upper 4 hrs; in short: as §2
[12] = Stability of the compound in 10% (w/v) hydroxypropyl-beta-cyclodextrin in 50 mM citrate buffer at pH 5 measured over 30 days; assay type: physicochemical; details: pH 5, 720 h, time 30 day
Cytochrome P450 3A4 [13] = target: T1, Cytochrome P450 3A4 (Homo sapiens, UniProt P08684); experiment: Inhibition of CYP3A4 in human liver microsomes using midazolam as substrate incubated for 15 mins by LC-MS/MS analysis; assay type: ADME
Histone deacetylase 9 = Histone deacetylase 9 (Homo sapiens, UniProt Q9UKV0); experiment: Inhibition of HDAC9 (unknown origin) using Boc Lys(TFA) as substrate by fluorogenic assay
In short: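 Biochemical HDAC isoform assay with the artificial fluorogenic substrate Boc-Lys-(TFA)-AMC, which is specific to class IIa enzymes and HDAC8. IC50 taken as the geometric mean of three experiments.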

[14] = Inhibition of Class 2b HDAC in human HEK293 cells using alpha-tubulin as substrate by fluorogenic assay; assay type: cell-based
[15] = Inhibition of Class 1/2b HDAC in human Jurkat E6.1 cells using Boc-Lys-(Ac)-AMC as substrate by fluorogenic assay; assay type: cell-based
In short: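 Whole-cell assay in Jurkat E6.1 cells with artificial fluorogenic substrates: Boc-Lys-(TFA)-AMC for class IIa/HDAC8 activity, which in this line is mostly HDAC4, and Boc-Lys-(Ac)-AMC for class I/IIb activity. IC50 given as the geometric mean of three experiments.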

Cytochrome P450 2C19 = Cytochrome P450 2C19 (Homo sapiens, UniProt P33261); experiment: Inhibition of CYP2C19 in human liver microsomes using (S)-(+)-mephenytoin as substrate incubated for 30 mins by LC-MS/MS analysis; assay type: ADME
[16] = Toxicity in CBAxC57BL/6J mouse assessed as effect on flaccidity at 10 to 100 mg/kg, po bid for 14.5 days; assay type: organism-based; details: in vivo, 348 h, dose 10-100 mg/kg, time 14.5 day; in short: as §3
[17] = Time during which drug concentration exceeds the IC50 for inhibition of human Class 2A HDAC in C57BL/6J mouse brain at 10 mg/kg, po administered via gavage by LC-MS/MS analysis; assay type: organism-based; details: in vivo; in short: as §1
Cytochrome P450 2C9 = Cytochrome P450 2C9 (Homo sapiens, UniProt P11712); experiment: Inhibition of CYP2C9 in human liver microsomes using diclofenac as substrate incubated for 15 mins by LC-MS/MS analysis; assay type: ADME
Cytochrome P450 2C8 = Cytochrome P450 2C8 (Homo sapiens, UniProt P10632); experiment: Inhibition of CYP2C8 in human liver microsomes using amodiaquine as substrate incubated for 15 mins by LC-MS/MS analysis; assay type: ADME
[18] = Toxicity in CBAxC57BL/6J mouse assessed as effect on flat body posture at 10 to 100 mg/kg, po bid for 14.5 days; assay type: organism-based; details: in vivo, 348 h, dose 10-100 mg/kg, time 14.5 day; in short: as §3
[19] = Toxicity in CBAxC57BL/6J mouse assessed as effect on seizure at 10 to 100 mg/kg, po bid for 14.5 days; assay type: organism-based; details: in vivo, 348 h, dose 10-100 mg/kg, time 14.5 day; in short: as §3
[20] = Toxicity in CBAxC57BL/6J mouse assessed as effect on straub tail at 10 to 100 mg/kg, po bid for 14.5 days; assay type: organism-based; details: in vivo, 348 h, dose 10-100 mg/kg, time 14.5 day; in short: as §3
Cytochrome P450 3A4 [21] = target: T1, Cytochrome P450 3A4; experiment: Inhibition of CYP3A4 in human liver microsomes using testosterone as substrate incubated for 30 mins by LC-MS/MS analysis; assay type: ADME
[22] = target: Muscarinic acetylcholine receptor M4 (Homo sapiens) (UniProt P08173); experiment: Displacement of [3H]4-DAMP from human recombinant M4 receptor at 10 uM incubated for 1 hr by radiometric scintillation counting analysis; in short: as §4
Muscarinic acetylcholine receptor M4 (Homo sapiens), sequence (P08173 whole entry): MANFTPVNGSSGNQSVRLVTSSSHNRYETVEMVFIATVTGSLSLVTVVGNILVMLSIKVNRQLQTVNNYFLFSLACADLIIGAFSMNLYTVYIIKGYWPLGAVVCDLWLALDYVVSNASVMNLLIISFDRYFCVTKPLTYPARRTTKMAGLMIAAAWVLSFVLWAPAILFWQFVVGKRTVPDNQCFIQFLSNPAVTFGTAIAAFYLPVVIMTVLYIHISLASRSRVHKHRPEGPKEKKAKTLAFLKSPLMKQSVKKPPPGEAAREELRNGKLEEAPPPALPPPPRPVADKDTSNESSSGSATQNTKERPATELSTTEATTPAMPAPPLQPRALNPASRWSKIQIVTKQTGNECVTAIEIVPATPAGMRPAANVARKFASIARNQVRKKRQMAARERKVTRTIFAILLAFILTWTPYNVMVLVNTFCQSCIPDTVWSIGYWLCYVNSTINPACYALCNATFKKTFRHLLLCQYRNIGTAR

T1 sequence (P08684 whole entry): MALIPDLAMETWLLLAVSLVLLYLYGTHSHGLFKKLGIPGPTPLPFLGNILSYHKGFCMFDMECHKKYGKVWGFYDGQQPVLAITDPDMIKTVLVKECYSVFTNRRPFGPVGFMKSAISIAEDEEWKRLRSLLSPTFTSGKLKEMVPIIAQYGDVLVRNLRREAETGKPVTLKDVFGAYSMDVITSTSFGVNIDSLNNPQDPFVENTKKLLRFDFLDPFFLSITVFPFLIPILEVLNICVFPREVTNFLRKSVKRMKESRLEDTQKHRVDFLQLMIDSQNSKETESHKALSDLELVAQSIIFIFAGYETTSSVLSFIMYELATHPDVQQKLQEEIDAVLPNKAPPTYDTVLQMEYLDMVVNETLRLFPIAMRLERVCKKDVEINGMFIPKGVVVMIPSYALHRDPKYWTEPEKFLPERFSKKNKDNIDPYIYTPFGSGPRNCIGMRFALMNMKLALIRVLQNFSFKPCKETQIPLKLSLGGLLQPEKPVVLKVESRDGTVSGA
Cytochrome P450 2C19, sequence (P33261 whole entry): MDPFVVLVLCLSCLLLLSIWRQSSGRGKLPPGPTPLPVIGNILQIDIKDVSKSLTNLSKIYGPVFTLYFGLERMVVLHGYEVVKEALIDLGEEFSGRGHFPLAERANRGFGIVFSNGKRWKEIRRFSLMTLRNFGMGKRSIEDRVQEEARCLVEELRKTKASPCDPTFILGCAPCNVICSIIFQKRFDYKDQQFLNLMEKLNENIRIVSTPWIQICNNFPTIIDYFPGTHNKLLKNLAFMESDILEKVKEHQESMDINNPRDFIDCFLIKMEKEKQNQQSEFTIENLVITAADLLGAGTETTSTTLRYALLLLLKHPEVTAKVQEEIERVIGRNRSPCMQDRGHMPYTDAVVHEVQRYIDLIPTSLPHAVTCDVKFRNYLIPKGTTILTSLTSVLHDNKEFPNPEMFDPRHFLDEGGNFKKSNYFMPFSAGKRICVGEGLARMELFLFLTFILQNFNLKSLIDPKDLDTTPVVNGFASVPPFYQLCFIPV
Cytochrome P450 2C8, sequence (P10632 whole entry): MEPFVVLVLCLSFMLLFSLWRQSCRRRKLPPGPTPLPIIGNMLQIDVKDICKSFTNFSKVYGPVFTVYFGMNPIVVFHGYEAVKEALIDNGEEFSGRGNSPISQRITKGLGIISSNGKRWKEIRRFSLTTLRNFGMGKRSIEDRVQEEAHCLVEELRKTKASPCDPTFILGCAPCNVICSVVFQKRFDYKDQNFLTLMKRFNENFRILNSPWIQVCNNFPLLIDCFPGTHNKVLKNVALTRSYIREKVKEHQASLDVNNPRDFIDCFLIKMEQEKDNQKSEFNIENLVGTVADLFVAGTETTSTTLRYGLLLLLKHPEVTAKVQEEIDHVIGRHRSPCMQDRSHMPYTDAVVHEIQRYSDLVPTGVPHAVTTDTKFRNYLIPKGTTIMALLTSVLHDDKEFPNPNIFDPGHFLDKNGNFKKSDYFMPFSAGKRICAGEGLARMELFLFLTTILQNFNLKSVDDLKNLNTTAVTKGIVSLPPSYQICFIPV
Voltage-gated inwardly rectifying potassium channel KCNH2, sequence (Q12809 whole entry): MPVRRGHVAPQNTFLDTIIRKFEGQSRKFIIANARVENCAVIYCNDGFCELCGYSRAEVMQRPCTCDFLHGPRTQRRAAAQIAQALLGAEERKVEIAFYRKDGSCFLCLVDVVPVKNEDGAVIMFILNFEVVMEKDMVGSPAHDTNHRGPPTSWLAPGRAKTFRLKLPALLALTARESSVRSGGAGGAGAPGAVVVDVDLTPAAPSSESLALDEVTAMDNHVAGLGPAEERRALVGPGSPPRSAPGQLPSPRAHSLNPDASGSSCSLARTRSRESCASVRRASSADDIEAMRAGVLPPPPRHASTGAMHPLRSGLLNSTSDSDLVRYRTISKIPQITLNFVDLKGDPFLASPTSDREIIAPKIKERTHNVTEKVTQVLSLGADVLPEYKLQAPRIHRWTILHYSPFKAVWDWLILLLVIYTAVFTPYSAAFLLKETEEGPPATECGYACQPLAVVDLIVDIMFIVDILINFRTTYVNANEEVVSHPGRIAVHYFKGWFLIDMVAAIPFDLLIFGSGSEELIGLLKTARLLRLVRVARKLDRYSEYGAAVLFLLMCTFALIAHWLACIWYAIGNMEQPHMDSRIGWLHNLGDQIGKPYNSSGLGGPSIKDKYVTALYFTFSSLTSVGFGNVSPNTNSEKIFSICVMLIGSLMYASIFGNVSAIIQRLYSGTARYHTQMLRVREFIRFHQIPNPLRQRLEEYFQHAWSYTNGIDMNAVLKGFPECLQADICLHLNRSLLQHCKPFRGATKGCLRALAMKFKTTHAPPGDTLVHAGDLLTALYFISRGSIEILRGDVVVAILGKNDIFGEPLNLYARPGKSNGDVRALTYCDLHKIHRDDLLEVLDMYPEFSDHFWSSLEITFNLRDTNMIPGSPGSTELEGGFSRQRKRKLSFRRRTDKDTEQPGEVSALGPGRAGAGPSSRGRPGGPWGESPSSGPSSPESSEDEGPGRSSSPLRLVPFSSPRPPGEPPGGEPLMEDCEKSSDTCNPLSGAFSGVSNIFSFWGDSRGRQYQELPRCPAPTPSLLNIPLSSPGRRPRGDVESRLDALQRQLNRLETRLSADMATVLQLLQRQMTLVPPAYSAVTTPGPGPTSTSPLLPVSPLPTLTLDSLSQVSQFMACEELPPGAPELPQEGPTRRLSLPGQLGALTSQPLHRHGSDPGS
Cytochrome P450 2C9, sequence (P11712 whole entry): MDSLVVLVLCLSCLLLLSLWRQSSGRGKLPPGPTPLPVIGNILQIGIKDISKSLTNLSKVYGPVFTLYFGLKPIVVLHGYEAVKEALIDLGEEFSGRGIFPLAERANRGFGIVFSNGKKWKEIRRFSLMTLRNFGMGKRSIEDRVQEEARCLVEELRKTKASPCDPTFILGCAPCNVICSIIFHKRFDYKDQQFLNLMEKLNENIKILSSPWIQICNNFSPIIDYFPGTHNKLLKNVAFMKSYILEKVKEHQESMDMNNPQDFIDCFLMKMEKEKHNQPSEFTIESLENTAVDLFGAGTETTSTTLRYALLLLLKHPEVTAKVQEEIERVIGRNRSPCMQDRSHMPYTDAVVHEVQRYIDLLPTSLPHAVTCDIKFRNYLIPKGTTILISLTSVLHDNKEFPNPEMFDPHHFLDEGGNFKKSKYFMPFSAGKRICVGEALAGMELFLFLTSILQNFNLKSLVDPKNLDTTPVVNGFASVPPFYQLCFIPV
Muscarinic acetylcholine receptor M3, sequence (P20309 whole entry): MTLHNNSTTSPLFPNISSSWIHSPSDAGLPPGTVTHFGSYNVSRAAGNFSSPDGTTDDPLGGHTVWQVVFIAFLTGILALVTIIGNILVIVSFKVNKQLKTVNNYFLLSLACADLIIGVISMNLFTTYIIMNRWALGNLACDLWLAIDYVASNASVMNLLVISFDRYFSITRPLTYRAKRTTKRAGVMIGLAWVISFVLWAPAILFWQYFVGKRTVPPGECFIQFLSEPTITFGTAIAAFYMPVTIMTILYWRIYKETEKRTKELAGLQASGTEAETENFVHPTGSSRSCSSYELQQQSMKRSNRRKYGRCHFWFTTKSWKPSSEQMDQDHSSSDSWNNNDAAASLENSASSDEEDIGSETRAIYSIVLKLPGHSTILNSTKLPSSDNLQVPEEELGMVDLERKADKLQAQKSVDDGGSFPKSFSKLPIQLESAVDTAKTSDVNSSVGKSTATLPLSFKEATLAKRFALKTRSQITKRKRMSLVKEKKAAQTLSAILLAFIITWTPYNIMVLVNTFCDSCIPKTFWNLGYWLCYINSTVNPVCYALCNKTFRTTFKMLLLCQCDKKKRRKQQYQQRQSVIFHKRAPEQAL
Sigma non-opioid intracellular receptor 1 (Homo sapiens), sequence (Q99720 whole entry): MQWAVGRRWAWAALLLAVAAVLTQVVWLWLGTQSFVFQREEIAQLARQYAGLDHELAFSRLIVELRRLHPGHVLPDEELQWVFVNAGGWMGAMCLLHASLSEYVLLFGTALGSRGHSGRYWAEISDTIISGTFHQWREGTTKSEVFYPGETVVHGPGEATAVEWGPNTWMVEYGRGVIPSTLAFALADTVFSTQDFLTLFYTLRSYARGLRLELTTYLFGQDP

C[C@H](CN1CCC[C@@H]1C)NC(=O)c1ccc(-c2noc(C(F)(F)F)n2)cc1
T>IC50 [1]: 8 h | Activity [2]: Toxic | Activity [3]: Non-Toxic | Kd [4]: > 5 µM | Activity [5]: Non-Toxic | Activity [6]: Non-Toxic | Kd [7]: 3.9 µM | inhibition [8]: > 50% | Activity [9]: Non-Toxic | Activity [10]: Toxic | Activity [11]: Toxic | Stabilty [12]: Stable | IC50 (Cytochrome P450 3A4 [13]): > 50 µM | IC50 (Histone deacetylase 9): 0.03 µM | IC50 [14]: > 29 µM | IC50 [15]: 5 µM | IC50 (Cytochrome P450 2C19): > 50 µM | Activity [16]: Non-Toxic | T>IC50 [17]: 4 h | IC50 (Cytochrome P450 2C9): > 50 µM | IC50 (Cytochrome P450 2C8): > 50 µM | Activity [18]: Non-Toxic | Activity [19]: Non-Toxic | Activity [20]: Non-Toxic | IC50 (Cytochrome P450 3A4 [21]): > 50 µM | inhibition [22]: > 80%
